Reference: ChEMBL document CHEMBL1811868, “Structure-activity relationship of 2-hydroxy-2-aryl-2,3-dihydro-imidazo[1,2-a]pyrimidinium salts and 2N-substituted 4(5)-aryl-2-amino-1H-imidazoles as inhibitors of biofilm formation by Salmonella Typhimurium and Pseudomonas aeruginosa” (Bioorg Med Chem, 2011)

Tests used:
Pseudomonas aeruginosa = assay: Antimicrobial activity against Pseudomonas aeruginosa PA14 assessed as inhibition of biofilm formation after 24 hrs by spectrophotometry; assay type: functional, organism-based; settings: PA14, 24 h
Procedure, shortened: (§1)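 Static peg-lid biofilm prevention assay. Twofold serial dilutions in TSB diluted 1/20, 2–3 repeats per compound. Overnight S. Typhimurium ATCC14028 (LB-grown) or P. aeruginosa PA14 (TSB-grown) cultures were diluted 1:100, giving ~10^6 cells/well, then incubated 24 h at 25 °C without shaking. Pegs were PBS-washed, stained 30 min with 0.1% crystal violet, extracted with 30% acetic acid and read at OD570. IC50 was fitted from the concentration gradient.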

Salmonella typhimurium = assay: Antimicrobial activity against Salmonella Typhimurium ATCC 14028 assessed as inhibition of biofilm formation after 24 hrs by spectrophotometry; assay type: functional, organism-based, Salmonella enterica subsp. enterica serovar Typhimurium; settings: for IC50: Salmonella enterica, ATCC 14028, 24 h; procedure, shortened: as §1

Row | IC50 (Pseudomonas aeruginosa) | IC50 (Salmonella typhimurium) | Compound | inhibition (INH) (Salmonella typhimurium)
1 | 41.5 µM | 211 µM | CC(C)(C)N1c2nccc[n+]2C[C@@]1(O)c1ccc([N+](=O)[O-])cc1 | –
2 | > 800 µM | 1.9 µM | CCCCCCCCNc1ncc(-c2ccc(Br)cc2)[nH]1 | –
3 | > 800 µM | > 800 µM | COc1cccc(CNc2ncc(-c3ccc(-c4ccc(-c5ccccc5)cc4)cc3)[nH]2)c1 | –
4 | 170 µM | 225 µM | CN1c2nccc[n+]2C[C@@]1(O)c1ccc(Cl)cc1 | –
5 | 36.5 µM | 13.2 µM | CCCCCCCCN1c2nccc[n+]2C[C@@]1(O)c1ccc(SC)cc1 | –
6 | > 400 µM | 410 µM | CCCCN1c2nccc[n+]2C[C@@]1(O)c1ccccc1 | –
7 | 25 µM | > 800 µM | Clc1ccc(-c2cnc(NC3CCCCC3)[nH]2)cc1 | –
8 | 1.6 µM | > 400 µM | CCCCCCCCNc1ncc(-c2ccc(Cl)cc2)[nH]1 | –
9 | – | 163 µM | CCCCN1c2nccc[n+]2C[C@@]1(O)c1ccc(F)cc1 | –
10 | – | 212 µM | O[C@@]1(c2ccccc2)C[n+]2cccnc2N1Cc1ccccc1 | –
11 | 565 µM | 278 µM | CCCCCN1c2nccc[n+]2C[C@@]1(O)c1ccccc1 | –
12 | 10.5 µM | – | c1ccc2c(-c3cnc(NCc4ccc5c(c4)OCO5)[nH]3)cccc2c1 | –
13 | > 800 µM | 579 µM | CCN1c2nccc[n+]2C[C@@]1(O)c1ccc([N+](=O)[O-])cc1 | –
14 | – | 7.6 µM | CCCCCCCCN1c2nccc[n+]2C[C@@]1(O)c1ccc(F)cc1 | –
15 | 36.9 µM | 6.7 µM | CCCCCCCN1c2nccc[n+]2C[C@@]1(O)c1ccc(Cl)cc1 | –
16 | 12.5 µM | > 400 µM | CCCCCCNc1ncc(-c2ccc(F)cc2)[nH]1 | –
17 | 192 µM | 322 µM | CC(C)CN1c2nccc[n+]2C[C@@]1(O)c1ccc([N+](=O)[O-])cc1 | –
18 | > 400 µM | 698 µM | CN1c2nccc[n+]2C[C@@]1(O)c1ccc([N+](=O)[O-])cc1 | –
19 | – | 1820 µM | CN1c2nccc[n+]2C[C@@]1(O)c1ccc(F)cc1 | –
20 | – | 7.1 µM | CCCCCCCCN1c2nccc[n+]2C[C@@]1(O)c1ccc(Cl)c(Cl)c1 | –

Row | IC50 (Pseudomonas aeruginosa) | IC50 (Salmonella typhimurium) | Compound | inhibition (INH) (Salmonella typhimurium)
21 | 215 µM | 31 µM | CCCCCCCCN1c2nccc[n+]2C[C@@]1(O)c1ccc(-c2ccc([N+](=O)[O-])cc2)cc1 | –
22 | > 400 µM | 493 µM | O[C@@]1(c2ccccc2)C[n+]2cccnc2N1C1CCC1 | –
23 | 104 µM | 171 µM | CCNc1ncc(-c2ccc([N+](=O)[O-])cc2)[nH]1 | –
24 | > 800 µM | > 800 µM | COc1ccc(CNc2ncc(-c3ccc([N+](=O)[O-])cc3)[nH]2)cc1 | –
25 | > 800 µM | > 800 µM | COc1cccc(CNc2ncc(-c3ccc(Cl)c(Cl)c3)[nH]2)c1 | –
26 | > 800 µM | 400 µM | CCCCCCCCNc1ncc(-c2ccc(OC)cc2)[nH]1 | 50%
27 | 261 µM | > 800 µM | CC(C)Nc1ncc(-c2ccccc2)[nH]1 | –
28 | > 800 µM | 316 µM | CCCCCCCCCCCCCN1c2nccc[n+]2C[C@@]1(O)c1ccc(Cl)cc1 | –
29 | 6.3 µM | > 400 µM | CCCCCNc1ncc(-c2ccc(Cl)cc2)[nH]1 | –
30 | – | 10.5 µM | CCCCCCCCN1c2nccc[n+]2C[C@@]1(O)c1ccc(OC)cc1 | –
31 | – | 174 µM | O=[N+]([O-])c1ccc([C@]2(O)C[n+]3cccnc3N2Cc2ccccc2)cc1 | –
32 | – | 110 µM | COc1ccc(CN2c3nccc[n+]3C[C@@]2(O)c2ccc(Br)cc2)cc1 | –
33 | – | 160 µM | CNc1ncc(-c2ccc(O)cc2)[nH]1 | –
34 | – | > 800 µM | CCCCCCCCCNc1ncc(-c2ccc(Cl)cc2)[nH]1 | –
35 | – | 20 µM | CCCCCCCCCCN1c2nccc[n+]2C[C@@]1(O)c1ccc(F)cc1 | –
36 | – | 90.1 µM | CCCCN1c2nccc[n+]2C[C@@]1(O)c1ccc(Br)cc1 | –
37 | – | 602 µM | CNc1ncc(-c2ccc(F)c(F)c2)[nH]1 | –
38 | – | 314 µM | CCCCN1c2nccc[n+]2C[C@@]1(O)c1ccc(OC)cc1 | –
39 | – | 564 µM | CN1c2nccc[n+]2C[C@@]1(O)c1cccc([N+](=O)[O-])c1 | –
40 | – | 32.4 µM | CCCCCCCCCCN1c2nccc[n+]2C[C@@]1(O)c1ccc(Cl)c(Cl)c1 | –
